Screening results deposited in PubChem BioAssay by Johns Hopkins Ion Channel Center.
TRPC4 potent – allosterically enhances the mouse TRPC4 cation channel. actives 0.42% (n = 310,000). HEK293 TRPC4beta/mu-opioid, DAMGO EC20, Fluo-4 Ca2+ flux; hits give high values. Q9QUQ5. B-score at 10 µM;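 active means B-score of calcium response area above 5 SD of library B-scores, with initial fluorescence ratio within 5 SD of library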;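 further: B-score of integrated fluorescence ratio over time as area under calcium response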
TRPC4 inh – TRPC4 (mouse) channel inhibition. Q9QUQ5. B-score at 10 µM. actives 0.39% (n = 300,000). HEK293 TRPC4beta/mu-opioid, DAMGO-evoked Fluo4 calcium flux; hits give low values;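 active means B-score over 3 SD under the library average, no early fluorescence shift, positive overall ratio signal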
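material = TRPC4beta/mu-opioid receptor HEK293 cell line | probe or stimulus = sequential submaximal and maximal DAMGO stimulation | compound dosing = one concentration per compound | measured by = Fluo4 Ca2+ flux fluorescence | evaluation = integrated fluorescence ratio relative to baseline, converted to per-well B score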
TRPC4 act – TRPC4 (mouse) channel activation; B-score at 10 µM; Q9QUQ5; actives 0.49% (n = 310,000); AID 2237; HEK293 TRPC4beta/mu-opioid, Fluo4 calcium fluorescence; hits give high values;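 active means B-score above 5 SD of library B-scores, and initial fluorescence ratio not above library mean plus 5 SD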;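 further: positive B-score marks a calcium rise read as TRPC4 activation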
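Technique: kinetic Fluo4 calcium fluorescence; Test system: TRPC4beta and mu-opioid receptor HEK293 stable cells; Measure: B-scored integrated calcium fluorescence ratio; Benchmarks: low control buffer alone, high control maximal DAMGO; Schedule: 45 min room-temperature Fluo4 loading, 110 s read.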
TRPC6 inhibitor – blocks the mouse TRPC6 cation channel; Q61143; HEK293-TRPC6, membrane potential dye, ACh-evoked depolarization; hits give low values; B-score at 10 µM; actives 1.1% (n = 310,000); AID 2553;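 active means B-score under library mean minus 3 SD, initial fluorescence not abnormally high, positive integrated signal ratio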;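 further: B-score derived from integrated fluorescence ratio over the kinetic read; more negative B-score means stronger inhibition of depolarization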
Target sequence (Q61143 whole entry, looked up): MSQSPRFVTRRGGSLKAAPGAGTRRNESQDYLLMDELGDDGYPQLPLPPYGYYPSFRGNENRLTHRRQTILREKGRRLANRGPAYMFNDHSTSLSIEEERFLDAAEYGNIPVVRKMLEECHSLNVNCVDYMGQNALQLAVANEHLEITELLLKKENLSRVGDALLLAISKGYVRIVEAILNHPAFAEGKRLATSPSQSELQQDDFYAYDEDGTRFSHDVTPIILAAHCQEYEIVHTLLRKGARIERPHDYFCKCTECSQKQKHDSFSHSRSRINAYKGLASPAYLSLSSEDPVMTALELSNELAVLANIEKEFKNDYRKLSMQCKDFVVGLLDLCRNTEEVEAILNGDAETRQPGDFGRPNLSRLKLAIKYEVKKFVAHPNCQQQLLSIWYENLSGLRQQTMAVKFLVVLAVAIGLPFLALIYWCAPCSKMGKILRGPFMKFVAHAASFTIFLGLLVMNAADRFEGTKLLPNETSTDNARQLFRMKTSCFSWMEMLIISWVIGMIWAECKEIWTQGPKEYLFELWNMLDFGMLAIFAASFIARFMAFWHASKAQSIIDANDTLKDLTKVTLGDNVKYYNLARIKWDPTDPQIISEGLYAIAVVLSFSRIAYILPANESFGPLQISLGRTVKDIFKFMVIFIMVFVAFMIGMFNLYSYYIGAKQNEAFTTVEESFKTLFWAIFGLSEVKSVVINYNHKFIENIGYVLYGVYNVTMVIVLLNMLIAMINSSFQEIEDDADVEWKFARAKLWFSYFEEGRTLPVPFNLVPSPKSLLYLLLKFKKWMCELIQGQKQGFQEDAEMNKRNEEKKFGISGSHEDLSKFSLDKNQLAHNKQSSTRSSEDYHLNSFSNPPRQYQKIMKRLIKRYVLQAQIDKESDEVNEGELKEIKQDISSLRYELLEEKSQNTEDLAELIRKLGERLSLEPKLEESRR
TRPC6 activator – activators of mouse TRPC6 channel | B-score at 10 µM | HEK293-TRPC6 membrane potential dye fluorescence; hits give high values | actives 0.13% (n = 310,000) | AID 2550;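 active means B-score of the integrated fluorescence ratio above library mean plus 3 SD, and starting fluorescence ratio within library mean plus 5 SD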;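 further: higher score means more depolarization so channel activation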
TRPC4 sel inh 2 – mouse TRPC4 off-target activity of TRPC6 inhibitors, second screen | HEK293 TRPC4/MOR, membrane potential dye fluorescence; channel activated by saturating DAMGO dose | AID 2776 | inhibition, % at 10 µM | shares compounds with TRPC6 inhibitor | actives 42% (n = 920);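 active means compounds whose fluorescence signal differed from control wells by over 3 SD, either direction, in both duplicate plates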
TRPC4 spec – tests whether TRPC6 inhibitors also affect mouse TRPC4 | shares compounds with TRPC6 inhibitor | HEK293 TRPC4/mu-opioid, membrane potential fluorescence | activity change, negative = inhibition, % at 10 µM | actives 61% (n = 920);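 active means rise or fall in signal beyond 3 SD of buffer-only wells in both replicate plates, either sign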;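 further: integrated kinetic ratio of fluorescence range over baseline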
HEK293 MPD ctr 2-1 – parental HEK293 nonspecific activity of TRPC6 inhibitors, second screen | shares compounds with TRPC6 inhibitor | parental HEK293 membrane potential dye fluorescence; maximal acetylcholine challenge after compound addition | signal change vs control, % at 10 µM | actives 31% (n = 920) | AID 2779;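 active means membrane potential signal moving either way by over 3 SD of the maximum-effect control, in both duplicate plates, meaning non-specific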
HEK293 MPD ctr-1 – parental HEK293 nonspecific activity of TRPC6 inhibitors; shares compounds with TRPC6 inhibitor; parental HEK293 membrane potential dye fluorescence; membrane potential signal change, % at 10 µM; actives 60% (n = 920);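 active means membrane potential signal shifting up or down by more than 3 SD of buffer-only wells, on both duplicate plates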
HEK293 MPD ctr-2 – counter-screen for TRPC6 modulators: effect in parental HEK293 cells. shares compounds with TRPC6 inhibitor. membrane potential dye fluorescence. membrane potential signal change, % at 10 µM. actives 51% (n = 2,400). AID 488924;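 active means membrane potential signal moves up or down beyond 5 SD from buffer-only wells, on both duplicate plates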
HEK293 MPD ctr 2-2 – parental HEK293 nonspecific activity of TRPC6 modulators, second screen. membrane potential dye fluorescence; after compound, maximal acetylcholine stimulation. AID 488926. actives 14% (n = 2,400). inhibition, % at 10 µM. shares compounds with TRPC6 inhibitor;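 active means membrane potential signal drops by more than 5 SD from the mean control signal, in both duplicate plates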;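 further: plate controls were acetylcholine ECmax control wells for no effect and buffer only wells for full effect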
TRPC4/MOR mod – selectivity of TRPC6 modulators against mouse TRPC4 | shares compounds with TRPC6 inhibitor | HEK293 TRPC4/mu-opioid, membrane potential fluorescence | percent change from control (negative = decrease, positive = increase), % at 10 µM | actives 69% (n = 2,400) | AID 488927;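 active means membrane potential signal moved up or down beyond 5 SD of buffer control wells, in both duplicate plates, actives on both sides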;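 further: plate controls were assay buffer wells for no effect and DAMGO maximal-effect wells for full effect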
TRPC4/MOR inh 2 – second check of whether TRPC6 modulators also affect mouse TRPC4; shares compounds with TRPC6 inhibitor; HEK293 TRPC4/mu-opioid, membrane potential dye fluorescence; stimulated with maximal-effect DAMGO; inhibition, % at 10 µM; actives 55% (n = 2,400); AID 488928;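 active means drop in membrane potential signal beyond 5 SD of the control wells in both duplicate plates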;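 further: TRPC4 counter screen for TRPC6 hits run under conditions tuned for TRPC6 not TRPC4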
TRPC6 block conf – confirmation of mouse TRPC6 inhibitors; shares compounds with TRPC6 inhibitor; HEK293-TRPC6, membrane potential dye, ACh-evoked depolarization; inhibition, % at 10 µM; actives 43% (n = 3,300); AID 488960;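 active means fluorescence ratio falls more than 5 SD below the full-stimulation control mean, in both duplicate runs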;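 further: integrated fluorescence ratio of peak minus minimum over baseline after agonist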
TRPC6 act conf – mouse TRPC6 activator confirmation. actives 11% (n = 2,800). HEK293-TRPC6 membrane potential dye fluorescence, FDSS. activation, % at 10 µM. shares compounds with TRPC6 inhibitor;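 active means ratio signal rise beyond 5 SD above unstimulated control wells' mean, seen in both duplicate runs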;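 further: plate controls were buffer EC0 wells for no effect and acetylcholine ECmax response for full effect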
Numbers without * were called inactive; i = inactive; / = no result given. Rows were chosen to be rich in hits. Some 2.3% of all compounds tested hit in one or more screens of this group.

SMILES	TRPC4 potent	TRPC4 inh	TRPC4 act	TRPC6 inhibitor	TRPC6 activator	HEK293 MPD ctr-2	HEK293 MPD ctr 2-2	TRPC4/MOR mod	TRPC4/MOR inh 2	TRPC6 block conf	TRPC6 act conf	others
CCN(CC)CC(=O)N1c2ccccc2Sc2ccccc21	i	i	i	i	i	/	/	/	/	/	/
CCCCCC(=O)NC(=S)Nc1ccc2oc(=O)ccc2c1	i	i	i	-6.4*	i	i	i	-14%*	i	i	i
C/C(=N\Nc1ncnc2sc(C)c(C)c12)c1ccccn1	15*	i	i	i	17*	316%*	i	50%*	i	i	75%*
CS(=O)(=O)N(CC(=O)N1CCN(c2ccccc2)CC1)Cc1ccc(Cl)cc1	i	i	i	-5.6*	i	i	i	13%*	i	i	i
CC(=O)NC(=S)NNC(=O)CCc1ccccc1	i	i	i	i	i	/	/	/	/	/	/
Cc1cc([N+](=O)[O-])ccc1NC(=O)CSc1nncn1-c1ccccn1	i	i	i	-5.8*	i	i	i	i	i	i	i
COc1cccc2c(Cl)c(CC=C(Cl)Cl)c(C)nc12	i	i	i	i	i	/	/	/	/	/	/
CN1CCN(c2ccccc2NC(=O)c2ccc(-c3ccc(Cl)c(Cl)c3)o2)CC1	i	i	i	i	i	/	/	/	/	/	/
CC(=O)NS(=O)(=O)c1ccc(NC(=O)c2cc3c(=O)n4ccccc4nc3s2)cc1	i	i	i	-7.9*	i	/	/	/	/	i	i	TRPC4 sel inh 2=74%*;TRPC4 spec=-35%*;HEK293 MPD ctr 2-1=30%*;HEK293 MPD ctr-1=-653%*
COc1ccc(-c2cn(-c3ccc(Br)cc3)c3[n+]2CCS3)cc1	i	i	i	-5.9*	i	i	i	i	i	i	i
Cc1cc(N2CCN(S(=O)(=O)c3ccccc3)CC2)c2ccccc2n1	i	i	i	-8.9*	i	-187%*	i	-31%*	68%*	48%*	i
CSc1nsc(SCC(=O)Nc2ccccc2)n1	i	i	i	i	i	/	/	/	/	/	/
Cc1csc2nc(O)c(C(=O)NC3CCCCC3C)c(=O)n12 (stereo unspecified)	i	i	i	i	i	/	/	/	/	/	/
CNCC(O)Cn1c2c(c3ccccc31)CCCC2 (stereo unspecified)	i	i	i	i	i	/	/	/	/	/	/
Cc1c(C)n(CCc2ccccc2)c2ncnc(NCCCN(C)C)c12	i	i	i	-6.3*	i	-70%*	i	-22%*	58%*	58%*	i
COc1ccc(-c2cc(C(F)(F)F)n3nc(C(=O)N4CCN(C(=O)c5ccco5)CC4)cc3n2)cc1	i	i	i	i	i	/	/	/	/	/	/
CCn1c(SC)nnc1C1CCN(CC(=O)Nc2ccccc2N2CCOCC2)CC1	i	i	i	-5.4*	i	i	i	i	i	i	i
COCCn1nnnc1C(c1cccs1)N1CCN(c2nc3ccccc3s2)CC1 (stereo unspecified)	i	i	i	i	i	/	/	/	/	/	/
O=[N+]([O-])c1ccc(NC(=S)NCCc2ccc(F)cc2)cc1	i	i	i	-5.3*	i	i	i	i	62%*	i	i
Cc1cc2cc(C)c(NCCNC(=O)c3ccccc3F)nc2cc1C	i	i	i	-5.9*	i	i	i	i	46%*	i	i
NC(=O)c1ccc(NC(=O)CN2CCN(Cc3ccccc3)CC2)cc1	i	i	i	i	i	/	/	/	/	/	/
Cc1ccc(-c2nnc(NC3CCCC3)s2)cc1	i	i	i	i	i	/	/	/	/	/	/
Cc1cccnc1NC(=O)C1CCC1	i	i	i	i	i	/	/	/	/	/	/
Cc1cc(C)nc(NC(N)=NCCc2c[nH]c3ccccc23)n1	i	i	i	-5*	i	-222%*	i	-42%*	46%*	54%*	i
Cc1cc(C)nc(/N=C(\N)N2CCc3ccccc32)n1	i	i	i	-6.4*	i	i	i	-12%*	46%*	i	i
O=C(OCC(=O)N1CCCC1=O)c1cccc(S(=O)(=O)N2CCOCC2)c1	i	i	i	i	i	/	/	/	/	/	/
N=c1c2c(n(Cc3ccc(F)cc3)c3c1CCC3)CCC2	i	i	i	-5.8*	i	-192%*	i	-32%*	62%*	i	i
C/C(=N\NC(=O)c1ccccc1O)C1C(=O)c2ccccc2C1=O	i	i	i	-5.5*	i	i	i	-16%*	i	i	i
